Data from ChEMBL document CHEMBL1153214, “Synthesis and PGE(2) production inhibition of 1H-furan-2,5-dione and 1H-pyrrole-2,5-dione derivatives” (Bioorg Med Chem Lett, 2010).

How the values were obtained:
RAW264.7 [1] = test: Antiinflammatory activity in mouse RAW264.7 cells assessed as inhibition of LPS-induced PGE2 production by EIA; format: functional, cell-based
Summary of the method: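 RAW 264.7 macrophages seeded at 10⁵ cells/well in 96-well plates. Cells pretreated with test samples at increasing concentrations or NS398 as positive control, then stimulated with LPS 1 µg/ml for the indicated time. PGE₂ in the medium quantified by EIA. IC50 derived; experiments run at least three times.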

RAW264.7 [2] = test: Cytotoxicity against LPS-stimulated mouse RAW264.7 cells assessed as cell viability after 24 hrs by MTT assay; format: cell-based; conditions: RAW264.7, 24 h
Summary of the method: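 RAW 264.7 cells plated at 10⁵ cells/well in 96-well plates, treated with various concentrations of compounds in the presence of LPS. Viability read by colorimetric MTT assay 24 h after treatment.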

[3] = target: T1, Prostaglandin G/H synthase 2 (Homo sapiens, UniProt P35354); test: Inhibition of COX2 assessed as PGF2alpha level by EIA
T1 sequence (P35354 whole entry): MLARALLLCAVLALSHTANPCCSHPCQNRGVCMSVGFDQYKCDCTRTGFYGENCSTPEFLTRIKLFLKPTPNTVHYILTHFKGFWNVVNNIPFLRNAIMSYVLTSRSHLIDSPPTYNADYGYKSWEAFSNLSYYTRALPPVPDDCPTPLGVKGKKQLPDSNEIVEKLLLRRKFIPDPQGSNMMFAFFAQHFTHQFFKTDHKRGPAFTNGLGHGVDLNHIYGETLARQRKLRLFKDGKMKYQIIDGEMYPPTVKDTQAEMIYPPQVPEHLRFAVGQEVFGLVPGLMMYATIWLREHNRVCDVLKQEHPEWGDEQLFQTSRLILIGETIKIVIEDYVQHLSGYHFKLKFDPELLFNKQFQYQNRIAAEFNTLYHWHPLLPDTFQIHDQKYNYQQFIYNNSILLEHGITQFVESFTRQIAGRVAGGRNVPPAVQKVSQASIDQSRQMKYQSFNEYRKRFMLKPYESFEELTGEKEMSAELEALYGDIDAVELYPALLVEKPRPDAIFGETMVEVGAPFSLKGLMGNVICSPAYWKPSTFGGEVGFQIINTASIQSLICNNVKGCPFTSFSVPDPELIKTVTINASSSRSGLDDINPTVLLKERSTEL

[4] = Mus musculus, RAW264.7, read-out: IC50

Structure (SMILES) | IC50 (RAW264.7 [1]; [4]) [µM] | IC50 (RAW264.7 [2]) [µM] | IC50 [3] [µM] | IC50 (RAW264.7 [1]; raw264.7)
O=C1OC(=O)C(c2ccc3c(c2)OCO3)=C1c1ccccc1 | 7.13 | 329 | 18.5 | 
CS(=O)(=O)c1ccc(C2=C(c3ccccc3)C(=O)NC2=O)cc1 | 2.71 | 269 | 17.5 | 
O=C1NC(=O)C(c2ccc(O)c(O)c2)=C1c1ccccc1 | 2.69 | 207 | 16 | 
O=C1NC(=O)C(c2ccc3c(c2)OCO3)=C1c1ccccc1 | 7.96 | 195 |  | 
COc1ccc(C2=C(c3ccccc3)C(=O)OC2=O)cc1OC | 71.3 | 257 |  | 
CC(=O)Oc1ccc(C2=C(c3ccc([S+](C)[O-])cc3)C(=O)OC2=O)cc1 (configuration not stated) | 68.8 | 262 |  | 
CSc1ccc(C2=C(c3ccccc3)C(=O)NC2=O)cc1 | 4.73 | 152 | 16.3 | 
COc1ccc(C2=C(c3ccc(SC)cc3)C(=O)OC2=O)cc1 | 12.6 | 266 |  | 
CSc1ccc(C2=C(c3ccc(F)cc3)C(=O)NC2=O)cc1 | 25.5 | 121 |  | 
C[S+]([O-])c1ccc(C2=C(c3ccc(F)cc3)C(=O)NC2=O)cc1 (configuration not stated) | 45.2 | 242 |  | 
COc1cc(C2=C(c3ccccc3)C(=O)NC2=O)cc(OC)c1OC | 25.1 | 151 |  | 
CS(=O)(=O)c1ccc(C2=C(c3ccc(F)cc3)C(=O)NC2=O)cc1 | 10.8 | 261 |  | 
COc1ccc(C2=C(c3ccc([S+](C)[O-])cc3)C(=O)OC2=O)cc1 (configuration not stated) | 23.8 | 284 |  | 
CSc1ccc(C2=C(c3ccccc3)C(=O)OC2=O)cc1 | 3.58 | 195 | 18.5 | 
CC(=O)Oc1ccc(C2=C(c3ccc(S(C)(=O)=O)cc3)C(=O)OC2=O)cc1 | 4.41 | 262 | 16.6 | 
O=C1NC(=O)C(c2ccccc2)=C1c1ccccc1 | 27.9 | 270 |  | 

Structure (SMILES) | IC50 (RAW264.7 [1]; [4]) [µM] | IC50 (RAW264.7 [2]) [µM] | IC50 [3] [µM] | IC50 (RAW264.7 [1]; raw264.7)
CSc1ccc(C2=C(c3ccc(N(C(C)=O)C(C)=O)cc3)C(=O)OC2=O)cc1 | 78.5 | 277 |  | 
NS(=O)(=O)c1ccc(C2=C(c3ccccc3)C(=O)NC2=O)cc1 |  | 158 | 15.6 | 
O=C1NC(=O)C(c2cccc(O)c2)=C1c1ccccc1 | 13.8 | 158 |  | 
COc1cc(C2=C(c3ccccc3)C(=O)OC2=O)cc(OC)c1OC | 37.1 | 313 |  | 
C[S+]([O-])c1ccc(C2=C(c3ccccc3)C(=O)NC2=O)cc1 (configuration not stated) | 21.5 | 303 |  | 
CSc1ccc(C2=C(c3ccc(NC(C)=O)cc3)C(=O)OC2=O)cc1 | 5.71 | 250 | 20.1 | 
CS(=O)(=O)Nc1ccc([N+](=O)[O-])cc1OC1CCCCC1 [NS-398] | 4.8 |  |  | 
COc1cccc(C2=C(c3ccccc3)C(=O)NC2=O)c1 | 9.95 | 260 |  | 
C[S+]([O-])c1ccc(C2=C(c3ccc(O)cc3)C(=O)NC2=O)cc1 (configuration not stated) | 98.1 | 213 |  | 
O=C1NC(=O)C(c2cc(O)c(O)c(O)c2)=C1c1ccccc1 | 8.19 | 261 | 17.5 | 
CS(=O)(=O)c1ccc(C2=C(c3ccc(O)cc3)C(=O)NC2=O)cc1 |  | 171 |  | Not Active
COc1ccc(C2=C(c3ccccc3)C(=O)NC2=O)cc1OC | 132 | 305 |  | 
CS(=O)(=O)c1ccc(C2=C(c3ccccc3)C(=O)OC2=O)cc1 | 15.4 | 266 |  | 
COc1ccc(C2=C(c3ccc(S(C)(=O)=O)cc3)C(=O)OC2=O)cc1 |  | 271 |  | Not Active
CSc1ccc(C2=C(c3ccc(OC(C)=O)cc3)C(=O)OC2=O)cc1 | 30.5 | 334 |  | 
CSc1ccc(C2=C(c3ccc(O)cc3)C(=O)NC2=O)cc1 | 0.84 | 125 | 21 | 
